Data set [1] is described as follows: Drug metabolism in pH 7.4 PBS assessed as CO bounded myoglobin formation by measuring maximal absorption peak of deoxy-Mb incubated for 2 hrs by UV-vis absorption spectroscopy based myoglobin-CO assay.
Data set [2] is described as follows: Drug metabolism in pH 7.4 PBS assessed as 3',6'-dimethyl-[1,1':2',1''-terphenyl]-4'-carbaldehyde fromation by HPLC.
The nature of data set [3]: Drug metabolism in PBS buffer assessed as half life for carbon monoxide release at pH 7 by HPLC analysis.
In data set [4] the test system is RAW264.7. Description: Cytotoxicity against mouse RAW264.7 cells assessed as reduction in cell viability at 50 uM uM incubated for 5 hrs by WST8 assay. Type of data set: cell-based. The settings on record: raw264.7, 5 h. In general terms: Tetrazolium dyes change colour on reduction, which living cells bring about.
For data set [5], the system named is Mus musculus. The data set is described as follows: Hepatoprotective activity in LPS-stimulated ip dosed C57BL/6 mouse assessed as reduction in LPS-induced AST levels pretreated for 30 mins followed by LPS addition and measured after 6 hrs. The format is functional, organism-based.
Data set [6] deals with T1, Liver carboxylesterase (Sus scrofa, UniProt Q29550).
T1 sequence (Q29550 whole entry): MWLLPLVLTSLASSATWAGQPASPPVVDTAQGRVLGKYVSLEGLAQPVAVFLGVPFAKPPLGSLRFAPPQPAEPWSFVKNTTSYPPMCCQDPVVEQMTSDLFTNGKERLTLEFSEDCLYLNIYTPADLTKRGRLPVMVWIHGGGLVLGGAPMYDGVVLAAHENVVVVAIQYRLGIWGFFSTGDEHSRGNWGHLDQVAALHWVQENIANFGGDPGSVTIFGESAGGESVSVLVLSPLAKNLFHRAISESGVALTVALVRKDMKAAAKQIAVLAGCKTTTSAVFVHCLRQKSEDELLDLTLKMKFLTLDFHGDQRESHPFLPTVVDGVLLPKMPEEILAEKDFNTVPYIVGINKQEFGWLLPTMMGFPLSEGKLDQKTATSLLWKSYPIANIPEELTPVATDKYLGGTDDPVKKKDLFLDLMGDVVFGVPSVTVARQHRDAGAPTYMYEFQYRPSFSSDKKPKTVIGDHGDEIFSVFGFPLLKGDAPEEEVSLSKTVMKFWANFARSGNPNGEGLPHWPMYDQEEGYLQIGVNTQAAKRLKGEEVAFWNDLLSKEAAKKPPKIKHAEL
Description: Drug metabolism in pH 1 SGF assessed as porcine liver esterase-mediated (1S,4S)-1,4-Dimethyl-7-oxo-5,6-diphenyl-3-(phenylsulfonyl)bicyclo[2.2.1]hept-5-ene-2-carbaldehyde formation at 20 uM after 2 mins by HPLC analysis. Type of data set: ADME. The settings on record: pig, isolated protein, pH 1, 2 min. Put shortly: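 The prodrug was incubated in simulated gastric fluid (pH ~1) containing porcine liver esterase at 37 °C. HPLC tracked formation of the hydrolysed bicyclic intermediate and of the beta-elimination product for up to 7 h.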

Data set [7] is described as follows: Drug metabolism in rabbit serum assessed as esterase-mediated (1S,4S)-1,4-Dimethyl-7-oxo-5,6-diphenyl-3-(phenylsulfonyl)bicyclo[2.2.1]hept-5-ene-2-carbaldehyde metabolite formation by measuring half life by HPLC analysis. Type of data set: ADME, cell-free, Oryctolagus cuniculus. An outline of the steps: (§1)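 The prodrug was incubated in mouse, rat, rabbit or human serum. HPLC followed esterase-mediated hydrolysis to the bicyclic intermediate, giving a half-life, and the subsequent beta-elimination was followed for up to 20 h.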

The test system of data set [8] is Mus musculus. Description: Hepato-protective activity in LPS-stimulated C57BL/6 mouse assessed as reduction in LPS-induced liver injury at 10 mg/kg, ip pretreated for 30 mins followed by LPS addition and measured after 6 hrs by hematoxylin and eosin staining based assay. Type of data set: functional, organism-based.
A short description of data set [9]: Drug metabolism in mouse RAW264.7 cells assessed as carbon monoxide release at 50 uM after 5 hrs by COP1-based fluorescence assay. Type of data set: ADME, cell-based. The settings on record: raw264.7, 5 h.
Data set [10] relates to Mus musculus. The data set is described as follows: Hepatoprotective activity in LPS-stimulated ip dosed C57BL/6 mouse assessed as reduction in LPS-induced ALT levels pretreated for 30 mins followed by LPS addition and measured after 6 hrs. Type of data set: functional, organism-based.
For data set [11], the target named is T1, Liver carboxylesterase. Description: Drug metabolism in PBS buffer assessed as porcine liver esterase-mediated carbon monoxide release at pH 7 at 20 uM incubated for 48 hrs by HPLC analysis. Type of data set: ADME. Conditions: pig, isolated protein, pH 7, 48 h. Put shortly:
(§2)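 Prodrug at a starting concentration of 20 was incubated with porcine liver esterase (3 U/mL) in PBS containing 5% DMSO at 37 °C. CO release was followed by HPLC as formation of the beta-elimination product.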

Data set [12] deals with Mus musculus. Description: Antiinflammatory activity in LPS-stimulated ip dosed C57BL/6 mouse assessed as inhibition of LPS-induced serum TNFalpha levels pretreated for 30 mins followed by LPS addition and measured after 6 hrs by ELISA. Type of data set: functional, organism-based. In general terms: In an ELISA, binding on a coated surface is turned into a signal by an enzyme label.

For data set [13], the target named is T1, Liver carboxylesterase. Description: Drug metabolism in PBS buffer assessed as porcine liver esterase-mediated (1S,4S)-1,4-Dimethyl-7-oxo-5,6-diphenyl-3-(phenylsulfonyl)bicyclo[2.2.1]hept-5-ene-2-carbaldehyde formation at pH 7 at 20 uM incubated for 48 hrs by HPLC analysis. The format is ADME. The settings on record: pig, isolated protein, pH 7, 48 h.
Data set [14] concerns RAW264.7. The data set is described as follows: Antiinflammatory activity in mouse RAW264.7 cells assessed as reduction in LPS-induced TNFalpha secretion preincubated for 4 hrs followed by LPS addition and measured after 1 hr by ELISA. Type of data set: functional, cell-based.
The nature of data set [15]: Drug metabolism in pH 1 SGF assessed as (1S,4S)-1,4-Dimethyl-7-oxo-5,6-diphenyl-3-(phenylsulfonyl)bicyclo[2.2.1]hept-5-ene-2-carbaldehyde formation at 20 uM in absence of porcine liver esterase after 6 hrs by HPLC analysis. Put shortly:
(§3)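 The prodrug was incubated without porcine liver esterase for up to 6 h, in either PBS (pH 7) or simulated gastric fluid (pH ~1). HPLC monitored hydrolysis to the acetal-cleaved bicyclic intermediate.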

Data set [16] can be described thus: Drug metabolism in human serum assessed as esterase-mediated (1S,4S)-1,4-Dimethyl-7-oxo-5,6-diphenyl-3-(phenylsulfonyl)bicyclo[2.2.1]hept-5-ene-2-carbaldehyde metabolite formation by measuring half life by HPLC analysis. The format is ADME, cell-free. An outline of the steps:
as §1

The nature of data set [17]: Drug metabolism in mouse serum assessed as esterase-mediated (1S,4S)-1,4-Dimethyl-7-oxo-5,6-diphenyl-3-(phenylsulfonyl)bicyclo[2.2.1]hept-5-ene-2-carbaldehyde metabolite formation by measuring half life by HPLC analysis. The format is ADME, cell-free. Put shortly:
as §1

Data set [18] in a line: Drug metabolism in PBS buffer assessed as (1S,4S)-1,4-Dimethyl-7-oxo-5,6-diphenyl-3-(phenylsulfonyl)bicyclo[2.2.1]hept-5-ene-2-carbaldehyde formation at pH 7 at 20 uM in absence of porcine liver esterase after 6 hrs by HPLC analysis. Put shortly:
as §3

The nature of data set [19]: Drug metabolism in rat serum assessed as esterase-mediated (1S,4S)-1,4-Dimethyl-7-oxo-5,6-diphenyl-3-(phenylsulfonyl)bicyclo[2.2.1]hept-5-ene-2-carbaldehyde metabolite formation by measuring half life by HPLC analysis. The format is ADME, cell-free. An outline of the steps: as §1
Data set [20] has as its target T1, Liver carboxylesterase. The data set is described as follows: Drug metabolism in PBS buffer assessed as porcine liver esterase-mediated (1S,4S)-1,4-Dimethyl-7-oxo-5,6-diphenyl-3-(phenylsulfonyl)bicyclo[2.2.1]hept-5-ene-2-carbaldehyde formation at pH 7 at 20 uM after 36 hrs by HPLC analysis. The settings on record: pig, pH 7, 36 h.
Data set [21] has as its target T1, Liver carboxylesterase. Description: Drug metabolism in PBS buffer assessed as porcine liver esterase-mediated carbon monoxide release at pH 7 at 20 uM after 36 hrs by HPLC analysis. The format is ADME. Conditions: pig, isolated protein, pH 7, 36 h. Put shortly: as §2
Data set [22] has as its target T1, Liver carboxylesterase. The data set is described as follows: Drug metabolism in PBS buffer assessed as porcine liver esterase-mediated 3',6'-dimethyl-[1,1':2',1''-terphenyl]-4'-carbaldehyde formation at pH 7 at 20 uM after 36 hrs by HPLC analysis. The settings on record: pig, pH 7, 36 h. An outline of the steps:
as §2

In data set [23] the test system is RAW264.7. Description: Cytotoxicity against mouse RAW264.7 cells assessed as reduction in cell viability at 200 uM by WST8 assay. The format is cell-based. The settings on record: raw264.7, 200 µM.
The subject of data set [24] is RAW264.7. The data set is described as follows: Antiinflammatory activity in mouse RAW264.7 cells assessed as reduction in LPS-induced TNFalpha secretion at 12.5 to 100 uM preincubated for 4 hrs followed by LPS addition and measured after 1 hr by ELISA. The format is functional, cell-based.
The subject of data set [25] is Mus musculus. The data set is described as follows: Hepatoprotective activity in LPS-stimulated C57BL/6 mouse assessed as reduction in LPS-induced ALT levels at 10 mg/kg, ip pretreated for 30 mins followed by LPS addition and measured after 6 hrs. The format is functional, organism-based.
For data set [26], the system named is Mus musculus. Description: Hepatoprotective activity in LPS-stimulated C57BL/6 mouse assessed as reduction in LPS-induced AST levels at 10 mg/kg, ip pretreated for 30 mins followed by LPS addition and measured after 6 hrs. The format is functional, organism-based.
In data set [27] the test system is Mus musculus. The data set is described as follows: Antiinflammatory activity in LPS-stimulated C57BL/6 mouse assessed as inhibition of LPS-induced serum TNFalpha levels at 10 mg/kg, ip pretreated for 30 mins followed by LPS addition and measured after 6 hrs by ELISA. Type of data set: functional, organism-based.

Activity calls are given as the source filed them. No cut-off for these calls is given here.

Turning to `C[C@@]12C(=O)[C@](C)(C(c3ccccc3)=C1c1ccccc1)[C@@H](S(=O)(=O)c1ccccc1)[C@H]2C=O`, the Drug metabolism entry in data set [1] and in [2] was “Metabolite detected” each time. Besides, in data set [3], the T1/2 came out at 30 min.

With `CC(=O)OC(OC(C)=O)[C@@H]1[C@H](S(=O)(=O)c2ccccc2)[C@]2(C)C(=O)[C@]1(C)C(c1ccccc1)=C2c1ccccc1`, the Activity result is “Non-Toxic” in [4], “Dose-dependent effect” in data set [5], “Dose-dependent effect” in data set [10] and “Dose-dependent effect” in data set [12]. Further, the Drug metabolism result in data set [6] was “Metabolite_Detected”; in data set [9], “Metabolite_Detected”; in data set [13], “Metabolite_Detected”; in data set [15] it was “Metabolite not detected”; in data set [18], “Metabolite not detected”. Further, the t1/2 in [7] was 30 min; in data set [11], 0.5 to 8 h; in data set [16] it was 14 h; in data set [17] it was 3 min; in [19], 10 min. Moreover, the result in [8] was Active. Moreover, the inhibition entry in data set [14] was “Dose-dependent effect”.

For the compound `CCCC(=O)OC(OC(=O)CCC)[C@@H]1[C@H](S(=O)(=O)c2ccccc2)[C@]2(C)C(=O)[C@]1(C)C(c1ccccc1)=C2c1ccccc1`, the Drug metabolism result in [13] is “Metabolite_Detected”.

Regarding `C[C@@]12C(=O)[C@](C)(C(c3ccccc3)=C1c1ccccc1)[C@@H](S(=O)(=O)c1ccccc1)[C@H]2C(OC(=O)C1CC1)OC(=O)C1CC1`, the Drug metabolism entry in data set [13] is “Metabolite_Detected”.

Take `CC(C)(C)C(=O)OC(OC(=O)C(C)(C)C)[C@@H]1[C@H](S(=O)(=O)c2ccccc2)[C@]2(C)C(=O)[C@]1(C)C(c1ccccc1)=C2c1ccccc1`: the Drug metabolism result in data set [20], in data set [21] and in data set [22] was “Metabolite_Notdetected” each time.

On to `Cc1cc(C=O)c(C)c(-c2ccccc2)c1-c1ccccc1`, for which, in [23], the Activity entry is recorded as “Non-Toxic”. The inhibition entry in data set [24] was “inactive”. Besides, the result in data set [25], in data set [8], in data set [26] and in data set [27] was inactive.

These data come from ChEMBL document CHEMBL4316601, “Esterase-Sensitive and pH-Controlled Carbon Monoxide Prodrugs for Treating Systemic Inflammation” (J Med Chem, 2019).
